From ChEMBL document CHEMBL1145336, “1-aryl-3-(4-pyridine-2-ylpiperazin-1-yl)propan-1-one oximes as potent dopamine D4 receptor agonists for the treatment of erectile dysfunction” (J Med Chem, 2006)

Assays:
Assay type in all cases: functional, cell-based
D(4) dopamine receptor = target: T1, D(4) dopamine receptor (Homo sapiens, UniProt P21917); assay: Activity at human recombinant D4.4 receptor expressed in HEK293 cells by FLIPR assay
T1 sequence (P21917 whole entry): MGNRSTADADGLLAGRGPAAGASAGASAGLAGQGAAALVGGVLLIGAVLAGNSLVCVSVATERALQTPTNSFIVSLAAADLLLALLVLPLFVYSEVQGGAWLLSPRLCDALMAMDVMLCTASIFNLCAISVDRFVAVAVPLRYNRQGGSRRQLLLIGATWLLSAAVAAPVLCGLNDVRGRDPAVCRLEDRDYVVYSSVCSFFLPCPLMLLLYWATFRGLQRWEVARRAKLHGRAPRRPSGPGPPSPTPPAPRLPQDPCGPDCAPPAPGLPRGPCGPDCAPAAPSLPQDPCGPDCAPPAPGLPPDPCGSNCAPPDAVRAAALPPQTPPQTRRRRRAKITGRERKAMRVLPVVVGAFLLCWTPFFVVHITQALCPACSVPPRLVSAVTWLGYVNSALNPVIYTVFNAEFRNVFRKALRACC

D(2) dopamine receptor [1] = target: T2, D(2) dopamine receptor (Homo sapiens, UniProt P14416); assay: Antagonist activity at human recombinant D2 receptor expressed in HEK293 cells by FLIPR assay
D(2) dopamine receptor [2] = target: T2, D(2) dopamine receptor; assay: Agonist activity at human recombinant D2 receptor expressed in HEK293 cells by FLIPR assay
Method in brief: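 Calcium flux (FLIPR) in HEK-293 cells coexpressing recombinant human D2L with chimeric Gqo5. Efficacy is the maximal response relative to 10 µM dopamine (100%). EC50 is the concentration giving half-maximal stimulation. Values are means (SEM, n ≥ 3).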

T2 sequence (P14416 whole entry): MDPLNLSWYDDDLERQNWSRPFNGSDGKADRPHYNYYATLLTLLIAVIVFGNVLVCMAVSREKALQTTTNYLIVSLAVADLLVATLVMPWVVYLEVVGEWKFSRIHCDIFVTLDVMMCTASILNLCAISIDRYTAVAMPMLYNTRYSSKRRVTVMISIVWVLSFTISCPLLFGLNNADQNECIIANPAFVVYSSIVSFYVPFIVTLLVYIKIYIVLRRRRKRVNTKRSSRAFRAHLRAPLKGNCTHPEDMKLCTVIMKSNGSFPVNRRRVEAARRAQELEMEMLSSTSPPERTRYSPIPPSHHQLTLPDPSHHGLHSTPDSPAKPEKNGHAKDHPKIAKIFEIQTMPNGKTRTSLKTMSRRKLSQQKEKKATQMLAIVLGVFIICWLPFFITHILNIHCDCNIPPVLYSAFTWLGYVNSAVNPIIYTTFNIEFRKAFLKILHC

| SMILES | EC50 (D(4) dopamine receptor) [µM] | IC50 (D(2) dopamine receptor [1]) [µM] | EC50 (D(2) dopamine receptor [2]) [µM] |
| --- | --- | --- | --- |
| Cc1cc(C)cc(/C(CCN2CCN(c3ccccn3)CC2)=N/O)c1 | 0.0458 | > 10 | > 10 |
| O/N=C(/CCN1CCN(c2ccccn2)CC1)c1ccccc1Cl | 0.025 | > 10 | > 10 |
| CO/N=C(/CCN1CCN(c2ccccn2)CC1)c1ccccc1 | 0.0241 | > 10 | > 10 |
| CO/N=C(/c1cccnc1)C(O)CN1CCN(c2ccccn2)CC1 (configuration not stated) | 0.123 | > 10 | > 10 |
| CO/N=C(\CCN1CCN(c2ccccc2OC(C)C)CC1)c1ccc(F)cc1 | 0.594 | > 10 | > 10 |
| Cc1cccc(/C(CCN2CCN(c3ccccn3)CC2)=N/O)c1 | 0.0023 | > 10 | > 10 |
| Cc1ccc(O)c(/C(CCN2CCN(c3ccccn3)CC2)=N/O)c1 | 0.0192 | > 10 | > 10 |
| O/N=C(\CCN1CCN(c2ccccn2)CC1)c1cccc(F)c1 | 0.0171 | > 10 | > 10 |
| CO/N=C(\CCN1CCN(c2ccccn2)CC1)c1ccc(Cl)cc1Cl | 0.249 | > 10 | > 10 |
| CO/N=C(/CCN1CCC(c2cccc[n+]2[O-])CC1)c1ccc(Cl)cc1 | 0.0464 | > 10 | > 10 |
| N#Cc1cccnc1N1CCN(CC/C(=N/O)c2ccccc2)CC1 | 0.02 | > 10 | > 10 |
| CO/N=C(/CCN1CCN(c2ccccn2)CC1)c1ccc(Cl)cc1 | 0.0566 | > 10 | > 10 |
| C=CCO/N=C(\CCN1CCN(c2ccccn2)CC1)c1ccccc1 | 0.35 | > 10 | > 10 |
| CCO/N=C1/c2ccccc2CCC1CN1CCN(c2ccccn2)CC1 (configuration not stated) | 4.76 | > 10 | > 10 |
| O/N=C(\CCN1CCN(c2ccccn2)CC1)c1ccc(F)cc1F | 0.0089 | > 10 | > 10 |
| CO/N=C(/CN1CCN(c2ccccn2)CC1)c1ccc(F)cc1 | 4.29 | > 10 | > 10 |
| CCO/N=C(\CCN1CCN(c2ccccc2OC)CC1)c1ccccc1 | 0.338 | > 10 | > 10 |

| SMILES | EC50 (D(4) dopamine receptor) [µM] | IC50 (D(2) dopamine receptor [1]) [µM] | EC50 (D(2) dopamine receptor [2]) [µM] |
| --- | --- | --- | --- |
| CCCCO/N=C(\CCN1CCN(c2ccccn2)CC1)c1ccccc1 | 0.382 | > 10 | > 10 |
| CO/N=C(\CCN1CCN(c2ccccn2)CC1)c1ccc(Br)cc1 | 0.183 | > 10 | > 10 |
| CCO/N=C(\CCN1CCN(c2ncccn2)CC1)c1ccccc1 | 0.615 | > 10 | > 10 |
| Cc1cccc(/C(=N/O)C(O)CN2CCN(c3ccccn3)CC2)c1 (configuration not stated) | 0.0049 | > 10 | > 10 |
| CO/N=C(\CCN1CCC(c2cccc[n+]2[O-])CC1)c1ccc(Cl)cc1 | 0.084 | > 10 | > 10 |
| Cc1cccc(/C(=N\O)C(O)CN2CCN(c3ccccn3)CC2)c1 (configuration not stated) | 0.0448 | > 10 | > 10 |
| CCO/N=C(\CCN1CCN(c2ccccc2)CC1)c1ccccc1 | 0.109 | > 10 | > 10 |
| CO/N=C(\CCN1CCCC(c2ccccn2)C1)c1ccc(Cl)cc1 (configuration not stated) | 0.606 | > 10 | > 10 |
| CO/N=C(/CCN1CCN(c2ccccn2)CC1)c1ccc(Cl)c(Cl)c1 | 0.341 | > 10 | > 10 |
| Cc1ccccc1/C(CCN1CCN(c2ccccn2)CC1)=N\O | 0.0203 | > 10 | > 10 |
| N#Cc1cccc(/C(CCN2CCN(c3ccccn3)CC2)=N/O)c1 | 0.0131 | > 10 | > 10 |
| O/N=C(\CCN1CCN(c2ccccn2)CC1)c1cccc(Cl)c1 | 0.0119 | > 10 | > 10 |
| CO/N=C(\c1ccc(Cl)cc1)C(CN1CCN(c2ccccn2)CC1)OC (configuration not stated) | 0.195 | > 10 | > 10 |
| O/N=C(\CN1CCN(c2ccccn2)CC1)c1ccc(F)cc1 | 0.026 | > 10 | > 10 |
| CO/N=C(/CCN1CCN(c2ccccn2)CC1)c1ccc(Br)cc1 | 0.082 | > 10 | > 10 |
| O/N=C(\CCCN1CCN(c2ccccn2)CC1)c1ccc(F)cc1 | 0.0095 | > 10 | > 10 |
| CO/N=C(\CCCN1CCN(c2ccccn2)CC1)c1ccc(F)cc1 | 0.0417 | > 10 | > 10 |

The next lines start with the values.

| EC50 (D(4) dopamine receptor) [µM] | IC50 (D(2) dopamine receptor [1]) [µM] | EC50 (D(2) dopamine receptor [2]) [µM] | SMILES |
| --- | --- | --- | --- |
| 0.045 | > 10 | > 10 | CCO/N=C(/CCN1CCN(c2ccccn2)CC1)c1ccccc1 |
| 0.0593 | > 10 | > 10 | O/N=C(/CCCN1CCN(c2ccccn2)CC1)c1ccc(F)cc1 |
| 0.099 | > 10 | > 10 | CO/N=C(/CCN1CCN(c2ccccn2)CC1C)c1ccc(Cl)cc1 (configuration not stated) |
| > 10 | > 10 | > 10 | Cc1ccc(OCc2ccccc2)c(/C(CCN2CCN(c3ccccn3)CC2)=N/O)c1 |
| 5.37 | > 10 | > 10 | COC(CN1CCN(c2ccccn2)CC1)/C(=N/O)c1cccc(C)c1 (configuration not stated) |
| 0.601 | > 10 | > 10 | CO/N=C(/CCN1CCN(c2ccccc2OC(C)C)CC1)c1ccc(F)cc1 |
| 0.018 | > 10 | > 10 | N#Cc1cccnc1N1CCN(CC/C(=N\O)c2ccccc2)CC1 |
| > 10 | > 10 | > 10 | O/N=C(/CN1CCN(c2ccccn2)CC1)c1ccc(F)cc1 |
| 0.0401 | > 10 | > 10 | CO/N=C(/CCN1CCN(c2ccccn2)CC1)c1ccccc1C |
| 0.0572 | > 10 | > 10 | CO/N=C(/CCN1CCN(c2ccccn2)CC1)c1ccccc1Cl |
| 0.0217 | > 10 | > 10 | O/N=C(/CCN1CCN(c2ccccn2)CC1)c1ccccc1 |
| 0.0637 | > 10 | > 10 | CO/N=C(\CCN1CCN(c2ccccn2)CC1)c1cccc(C#N)c1 |
| 3.21 | > 10 | > 10 | CO/N=C(/c1ccc(Cl)cc1)C(COC(C)C)CN1CCN(c2ccccn2)CC1 (configuration not stated) |
| 0.0423 | > 10 | > 10 | CO/N=C(\CCN1CCN(c2ccccn2)CC1)c1ccccc1Cl |
| 0.0495 | > 10 | > 10 | O/N=C(\CCN1CCN(c2nccs2)CC1)c1ccccc1 |
| 0.0042 | > 10 | > 10 | Cc1ccccc1/C(CCN1CCN(c2ccccn2)CC1)=N/O |
| 0.113 | > 10 | > 10 | CO/N=C(/CCN1CCN(c2ccccn2)CC1)c1cccc(Cl)c1 |
| 0.0747 | > 10 | > 10 | CO/N=C(/CCN1CCN(c2ccccn2)CC1)c1cc(C)cc(C)c1 |
| 0.0175 | > 10 | > 10 | O/N=C(/CCN1CCN(c2ccccn2)CC1)c1cc(F)cc(F)c1 |
| 0.024 | > 10 | > 10 | O/N=C(\CCN1CCN(c2ccccn2)CC1)c1ccccc1Cl |
